In brackets after ≈: the same amount, converted by molar mass. Activity calls are given as the source filed them. The rule behind the calls is not given here.
Key:
Staphylococcus aureus [1] = assay: Bactericidal activity against methicillin-resistant Staphylococcus aureus USA300 up to 18 hrs by broth microdilution assay; assay type: functional; conditions: USA300, 18 h, read-out: MBC99.9
Staphylococcus aureus [2] = assay: Antibacterial activity against methicillin-resistant Staphylococcus aureus USA300 after 20 hrs by broth microdilution assay; assay type: functional; conditions: USA300, 20 h
In short: (§1)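 Broth microdilution per CLSI in cation-adjusted Mueller Hinton broth. Compounds serially diluted, in triplicate. Incubation at 37 °C for at least 20 hours. MIC taken as the lowest concentration with no visible bacterial growth.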

[3] = human, microsomes, 1 h, 0.1 µM
[4] = Selectivity index, ratio of toxic concentration for human HRT18 cells to MIC for methicillin-resistant Staphylococcus aureus; assay type: toxicity; conditions: read-out: Selectivity Index
Staphylococcus aureus [5] = assay: Antibacterial activity against methicillin-resistant Staphylococcus aureus NRS119 after 20 hrs by broth microdilution assay; assay type: functional; conditions: NRS119, 20 h; in short: as §1
Staphylococcus aureus [6] = assay: Antibacterial activity against vancomycin-resistant Staphylococcus aureus VRS11a after 20 hrs by broth microdilution assay; assay type: functional; in short: as §1
Staphylococcus aureus [7] = assay: Ratio of MBC to MIC for methicillin-resistant Staphylococcus aureus NRS123 (USA400); assay type: functional
In short: (§2)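 MBC/MIC ratio. […] MBC by plating no-growth wells onto tryptic soy agar at 37 °C for at least 18 h; taken as the concentration giving 99.9% growth inhibition.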

Staphylococcus aureus [8] = assay: Bactericidal activity against methicillin-resistant Staphylococcus aureus USA300 assessed as reduction in bacterial load at 4 times MIC after 24 hrs by time kill assay relative to control; assay type: functional
Staphylococcus aureus [9] = assay: Bactericidal activity against methicillin resistant vancomycin-resistant Staphylococcus aureus VRS11a up to 18 hrs by broth microdilution assay; assay type: functional; conditions: read-out: MBC99.9
Staphylococcus aureus [10] = assay: Antibacterial activity against methicillin-resistant Staphylococcus aureus NRS123 (USA400) infected in mouse J774 cells at 16 ug/ml after 24 hrs; assay type: functional, organism-based
In short: (§3)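 J774 macrophages grown in DMEM with 10% FBS at 37 °C, 5% CO2. Infected with USA400 at MOI ~100:1 for 1 h, then washed with gentamicin 50 μg/mL. Treated in triplicate wells for 24 h, washed with gentamicin again and lysed with 0.1% Triton X-100. Lysate plated on tryptic soy agar for 18–22 h; CFU/mL counted.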

Staphylococcus aureus [11] = assay: Ratio of MBC to MIC for methicillin-resistant Staphylococcus aureus NRS107; assay type: functional; in short: as §2
HRT-18 cell line = assay: Cytotoxicity against human HRT18 cells assessed as reduction in cell viability up to 32 ug/ml after 2 hrs by MTS assay; assay type: cell-based; conditions: hrt-18, 2 h
Staphylococcus aureus [12] = assay: Potency index, ratio of vancomycin MIC to compound MIC for antibacterial activity against vancomycin-resistant Staphylococcus aureus VRS10; assay type: functional
Staphylococcus aureus [13] = assay: Ratio of MBC to MIC for methicillin-resistant Staphylococcus aureus NRS119; assay type: functional; in short: as §2
Staphylococcus aureus [14] = assay: Bactericidal activity against methicillin-resistant Staphylococcus aureus NRS107 up to 18 hrs by broth microdilution assay; assay type: functional; conditions: NRS107, 18 h, read-out: MBC99.9
Staphylococcus aureus [15] = assay: Antibacterial activity against methicillin-resistant Staphylococcus aureus NRS107 after 20 hrs by broth microdilution assay; assay type: functional; conditions: NRS107, 20 h; in short: as §1
J774 [16] = assay: Cytotoxicity against mouse J774 cells assessed as reduction in cell viability up to 16 ug/ml after 24 hrs by MTS assay; assay type: cell-based; conditions: j774, 24 h
In short: (§4)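 J774 murine macrophages were grown in DMEM with 10% FBS at 37 °C, 5% CO2. Compounds were tested at 8, 16 and 32 μg/mL in triplicate for 24 h, with a DMSO-matched control. MTS was added for 4 h and absorbance read at 490 nm. Viability is given as % of DMSO control (mean ± SD); Student t-test with Holm-Sidak test.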

Staphylococcus aureus [17] = assay: Bactericidal activity against methicillin resistant vancomycin-resistant Staphylococcus aureus VRS12 up to 18 hrs by broth microdilution assay; assay type: functional; conditions: VRS12, 18 h, read-out: MBC99.9
In short: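 MBC set up from the MIC plates. Aliquots from wells with no growth spotted onto tryptic soy agar and incubated at 37 °C for at least 18 hours. MBC taken as the lowest concentration giving 99.9% inhibition of bacterial growth.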

Staphylococcus aureus [18] = assay: Potency index, ratio of vancomycin MIC to compound MIC for antibacterial activity against vancomycin-resistant Staphylococcus aureus VRS11a; assay type: functional
Staphylococcus aureus [19] = assay: Bactericidal activity against methicillin-resistant Staphylococcus aureus USA300 assessed as reduction in bacterial load at 4 times MIC after 4 hrs by time kill assay relative to control; assay type: functional
Staphylococcus aureus [20] = assay: Bactericidal activity against methicillin-resistant Staphylococcus aureus NRS119 up to 18 hrs by broth microdilution assay; assay type: functional; conditions: NRS119, 18 h, read-out: MBC99.9
Staphylococcus aureus [21] = assay: Ratio of MBC to MIC for methicillin-resistant Staphylococcus aureus USA300; assay type: functional; in short: as §2
Staphylococcus aureus [22] = assay: Bactericidal activity against methicillin-resistant Staphylococcus aureus USA300 assessed as reduction in bacterial load at 4 times MIC after 12 hrs by time kill assay relative to control; assay type: functional
Staphylococcus aureus [23] = assay: Antibacterial activity against vancomycin-resistant Staphylococcus aureus VRS12 after 20 hrs by broth microdilution assay; assay type: functional; conditions: VRS12, 20 h; in short: as §1
Staphylococcus aureus [24] = assay: Ratio of MBC to MIC for vancomycin-resistant Staphylococcus aureus VRS11a; assay type: functional; in short: as §2
Staphylococcus aureus [25] = assay: Ratio of MBC to MIC for vancomycin-resistant Staphylococcus aureus VRS10; assay type: functional; in short: as §2
Staphylococcus aureus [26] = assay: Antibacterial activity against vancomycin-resistant Staphylococcus aureus VRS10 after 20 hrs by broth microdilution assay; assay type: functional; conditions: VRS10, 20 h; in short: as §1
Staphylococcus aureus [27] = assay: Ratio of MBC to MIC for vancomycin-resistant Staphylococcus aureus VRS12; assay type: functional; in short: as §2
Staphylococcus aureus [28] = assay: Bactericidal activity against methicillin resistant Staphylococcus aureus NRS123 (USA400) up to 18 hrs by broth microdilution assay; assay type: functional; conditions: read-out: MBC99.9
Staphylococcus aureus [29] = assay: Bactericidal activity against methicillin resistant vancomycin-resistant Staphylococcus aureus VRS10 up to 18 hrs by broth microdilution assay; assay type: functional; conditions: VRS10, 18 h, read-out: MBC99.9
Staphylococcus aureus [30] = assay: Antibacterial activity against methicillin-resistant Staphylococcus aureus NRS123 (USA400) after 20 hrs by broth microdilution assay; assay type: functional; in short: as §1
Staphylococcus aureus [31] = assay: Potency index, ratio of vancomycin MIC to compound MIC for antibacterial activity against vancomycin-resistant Staphylococcus aureus VRS12; assay type: functional
Staphylococcus aureus [32] = assay: Inhibition of UPPS/UPPP in vancomycin-resistant Staphylococcus aureus VRS10 assessed as potentiation of vancomycin-induced antibacterial activity by measuring fold reduction in vancomycin MIC at 0.5 times MIC preincubated for 30 mins followed by vancomycin addition measured after 20 to 22 hrs by broth microdilution assay relative to control
In short: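 VRS10 suspension pre-exposed to compound at ½ × MIC for 30 min at room temperature. […] Incubation at 37 °C for 20–22 h before the MIC was read; untreated bacteria served as control.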

Staphylococcus aureus [33] = assay: Antibacterial activity against methicillin-resistant Staphylococcus aureus NRS123 (USA400) infected in mouse J774 cells at 8 ug/ml after 24 hrs; assay type: functional, organism-based; in short: as §3
Staphylococcus aureus [34] = assay: Bactericidal activity against methicillin-resistant Staphylococcus aureus NRS123 (USA400) assessed as reduction in bacterial load at 4 times MIC after 8 hrs by time kill assay relative to control; assay type: functional
J774 [35] = assay: Cytotoxicity against mouse J774 cells assessed as reduction in cell viability up to 8 ug/ml after 24 hrs by MTS assay; assay type: cell-based; conditions: j774, 24 h; in short: as §4

SMILES | MBC (Staphylococcus aureus [1]) | MIC (Staphylococcus aureus [2]) | selectivity ratio [4] | MIC (Staphylococcus aureus [5]) | MIC (Staphylococcus aureus [6]) | Ratio (Staphylococcus aureus [7]) | MBC (Staphylococcus aureus [9]) | Ratio (Staphylococcus aureus [11]) | Activity (HRT-18 cell line) | Ratio (Staphylococcus aureus [12]) | Ratio (Staphylococcus aureus [13]) | MBC (Staphylococcus aureus [14]) | MIC (Staphylococcus aureus [15]) | MBC (Staphylococcus aureus [17]) | Ratio (Staphylococcus aureus [18]) | MBC (Staphylococcus aureus [20]) | Ratio (Staphylococcus aureus [21]) | MIC (Staphylococcus aureus [23]) | Ratio (Staphylococcus aureus [25]) | MIC (Staphylococcus aureus [26]) | further results
C/C(=N\NC1=NCCN1)c1sc(-c2ccc(C#CC3CC3)cc2)nc1C | 16 µg/mL (≈ 44 µM) | 8 µg/mL (≈ 22 µM) | – | – | – | – | – | – | – | – | – | – | – | – | – | – | – | – | – | – | CLH [3]: < 115.5 µL/min/mg
C/C(=N\NC(=N)N)c1sc(-c2ccc(C#CC3CCCCC3)cc2)nc1C | 4 µg/mL (≈ 10.5 µM) | 2 µg/mL (≈ 5.27 µM) | 7 to 31 | 4 µg/mL (≈ 10.5 µM) | 1 µg/mL (≈ 2.63 µM) | <=3 | 2 µg/mL (≈ 5.27 µM) | <=3 | Non-Toxic | >100 | <=3 | 16 µg/mL (≈ 42.2 µM) | 16 µg/mL (≈ 42.2 µM) | 2 µg/mL (≈ 5.27 µM) | >100 | 4 µg/mL (≈ 10.5 µM) | <=3 | 2 µg/mL (≈ 5.27 µM) | <=3 | 2 µg/mL (≈ 5.27 µM) | Activity (Staphylococcus aureus [8]): 4.3 deltalog10CFU/ml; Activity (Staphylococcus aureus [10]): inactive; Activity (J774 [16]): Non-Toxic; Activity (Staphylococcus aureus [19]): 1.9 deltalog10CFU/ml; Activity (Staphylococcus aureus [22]): 2.8 deltalog10CFU/ml; Ratio (Staphylococcus aureus [24]): <=3; Ratio (Staphylococcus aureus [27]): <=3; MBC (Staphylococcus aureus [28]): 2 µg/mL (≈ 5.27 µM); MBC (Staphylococcus aureus [29]): 2 µg/mL (≈ 5.27 µM); MIC (Staphylococcus aureus [30]): 2 µg/mL (≈ 5.27 µM); Ratio (Staphylococcus aureus [31]): 8
C/C(=N\NC(=N)N)c1sc(-c2ccc(C#CC3CCCC3)cc2)nc1C | 4 µg/mL (≈ 10.9 µM) | 2 µg/mL (≈ 5.47 µM) | 7 to 31 | 1 µg/mL (≈ 2.74 µM) | 1 µg/mL (≈ 2.74 µM) | <=3 | 4 µg/mL (≈ 10.9 µM) | <=3 | Non-Toxic | >100 | <=3 | 2 µg/mL (≈ 5.47 µM) | 2 µg/mL (≈ 5.47 µM) | 2 µg/mL (≈ 5.47 µM) | >100 | 2 µg/mL (≈ 5.47 µM) | <=3 | 2 µg/mL (≈ 5.47 µM) | <=3 | 2 µg/mL (≈ 5.47 µM) | fold change (FC) (Staphylococcus aureus [32]): 512; Activity (Staphylococcus aureus [33]): inactive; Activity (Staphylococcus aureus [34]): 3 deltalog10CFU/ml; Ratio (Staphylococcus aureus [24]; read-out: Ratio): 4; Ratio (Staphylococcus aureus [27]): <=3; MBC (Staphylococcus aureus [28]): 2 µg/mL (≈ 5.47 µM); MBC (Staphylococcus aureus [29]): 2 µg/mL (≈ 5.47 µM); Activity (J774 [35]): Non-Toxic; MIC (Staphylococcus aureus [30]): 2 µg/mL (≈ 5.47 µM); Ratio (Staphylococcus aureus [31]): 8
